Activity calls are given as the source filed them. The rule behind the calls is not given here.
Legend:
[1] = Cytotoxicity against human HepAD38 cells; format: cell-based
[2] = tested on: Human immunodeficiency virus 1; assay: Ratio EC50 for PMPA to compound for HIV1 clade C isolate 4110 infected in human H9 cells assessed as inhibition of viral replication; format: functional
[3] = tested on: Human immunodeficiency virus 1; assay: Ratio EC50 for PMPA to compound for HIV1 clade B isolate 1722 infected in human H9 cells assessed as inhibition of viral replication; format: functional
[4] = tested on: Human immunodeficiency virus 1; assay: Ratio EC50 for PMPA to compound for HIV1 clade G isolate 3187 infected in human H9 cells assessed as inhibition of viral replication; format: functional
[5] = tested on: Human immunodeficiency virus 1; assay: Antiviral activity against 100 TCID50 wild-type Human immunodeficiency virus 1 3B infected in CEM cells assessed as inhibition of syncytia formation after 4 days by microscopic analysis; format: functional, organism-based; details: CCRF-CEM, 96 h
In short: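 Human CEM cells (~3 × 10^5 cells/cm3) infected with 100 CCID50/mL HIV-1 IIIB and seeded into wells holding compound dilutions. After 4 days at 37 °C, giant-cell (syncytium) formation was scored microscopically. EC50 is the concentration inhibiting syncytia formation by 50%.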

[6] = tested on: Human immunodeficiency virus 1; assay: Ratio EC50 for PMPA to compound for HIV1 clade F isolate 2338 infected in human H9 cells assessed as inhibition of viral replication; format: functional
[7] = tested on: Human immunodeficiency virus 1; assay: Antiviral activity against 125 TCID50 wild type HIV1 LAI infected in human H9 cells assessed as reduction in viral replication measured on day 7 post infection by reverse transcriptase activity; format: functional, organism-based; details: Human immunodeficiency virus 1, LAI, H9, 168 h
In short: (§1)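 PHA-P-activated PBMC (1.5 × 10^5; donor cells stimulated 3 days with 1 μg/mL PHA-P plus 5 IU/mL IL-2) or H9 cells (5 × 10^5) in RPMI-1640/10% FCS. Cells pre-treated 30 min with graded compound concentrations, then infected with HIV-1 LAI (100 or 125 TCID50). Supernatant RT activity read on day 7. EC50 from quadratic fit of % inhibition; triplicates, PBMC repeated with a second donor.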

[8] = tested on: Human immunodeficiency virus 1; assay: Antiviral activity against 100 TCID50 wild type HIV1 LAI infected in human PBMC assessed as reduction in viral replication measured on day 7 post infection by reverse transcriptase activity; format: functional, organism-based; details: Human immunodeficiency virus 1, LAI, 168 h; in short: as §1
Sindbis virus = assay: Antiviral activity against Sindbis virus infected in african green monkey Vero cells assessed as inhibition of virus-induced cytopathic effect up to 200 uM measured on day 3 post infection by microscopic analysis; format: functional, organism-based
In short: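 Confluent Vero cell monolayers inoculated with 100 CCID50 of virus. Compound added after 1–2 h adsorption, tested up to 200 μM. Microscopic CPE scoring on day 3 post infection versus untreated controls.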

Feline coronavirus = assay: Antiviral activity against Feline coronavirus infected in CrFK cells assessed as inhibition of virus-induced cytopathic effect up to 200 uM measured on day 3 post infection by microscopic analysis; format: functional, organism-based
In short: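 Confluent CrFK cells inoculated with 100 CCID50 of virus. Compounds up to 200 μM added after 1–2 h adsorption. Cytopathic effect recorded microscopically at day 3 relative to untreated controls.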

HeLa = assay: Cytotoxicity against human HeLa cells up to 200 uM; format: cell-based
In short: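 Uninfected confluent Vero, CrFK, HEL or HeLa cultures incubated with serial compound dilutions (up to 200 μM) for the same period as the antiviral assays. Minimal toxic concentration is the lowest giving microscopically detectable alteration of cell morphology.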

[9] = tested on: Human immunodeficiency virus 1; assay: Ratio EC50 for PMPA to compound for HIV1 clade B isolate 2101 infected in human H9 cells assessed as inhibition of viral replication; format: functional
[10] = tested on: Human immunodeficiency virus 1; assay: Antiviral activity against HIV1 clade C isolate 4110 infected in human H9 cells assessed as inhibition of viral replication; format: functional, organism-based; details: Human immunodeficiency virus 1, clade C isolate 4110, H9
In short: (§2)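 H9 cells infected with HIV-1 clinical isolates of clades A, B, C, D, A/E, F and G, in the presence of graded compound concentrations. EC50 is the concentration reducing viral replication by 50%.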

Coxsackievirus B4 = assay: Antiviral activity against Coxsackie virus B4 infected in HeLa cells assessed as inhibition of virus-induced cytopathic effect up to 200 uM measured on day 3 post infection by microscopic analysis; format: functional, organism-based
In short: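 HeLa monolayers at confluency infected with 100 CCID50 of virus. Compound dilutions up to 200 μM added after 1–2 h adsorption. Cytopathic effect recorded microscopically on day 3 relative to untreated controls.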

[11] = tested on: Human immunodeficiency virus 1; assay: Antiviral activity against HIV1 clade G isolate 3187 infected in human H9 cells assessed as inhibition of viral replication; format: functional, organism-based; details: Human immunodeficiency virus 1, clade G isolate 3187, H9; in short: as §2
Human alphaherpesvirus 1 = assay: Antiviral activity against Herpes simplex virus type 1 KOS infected in HEL cells assessed as inhibition of virus-induced cytopathic effect; format: functional, organism-based; details: Human alphaherpesvirus 1, KOS
In short: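 Confluent HEL cell monolayers inoculated with 100 CCID50 of virus. Compounds added after a 1–2 h adsorption period. Virus-induced cytopathic effect scored microscopically at 3 days post infection as % of untreated controls. EC50 derived from graphical plots.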

[12] = tested on: Human immunodeficiency virus 1; assay: Ratio EC50 for PMPA to compound for HIV1 clade A isolate 4113 infected in human H9 cells assessed as inhibition of viral replication; format: functional
[13] = tested on: Human immunodeficiency virus 1; assay: Antiviral activity against HIV1 clade B isolate 2101 infected in human H9 cells assessed as inhibition of viral replication; format: functional, organism-based; details: Human immunodeficiency virus 1, clade B isolate 2101, H9; in short: as §2
Hepatitis B virus [14] = assay: Ratio EC50 for PMEA to compound for Hepatitis B virus infected in human HepAD38 cells assessed as reduction in viral DNA level after 6 days by real time quantitative PCR analysis; format: functional
Hepatitis B virus [15] = assay: Ratio EC50 for PMEA to compound for Hepatitis B virus infected in human HuH7 cells assessed as reduction in viral DNA level treated day 3 to day 8 post transfection by real time quantitative PCR analysis; format: functional, Huh-7
[16] = tested on: Human immunodeficiency virus 1; assay: Ratio EC50 for PMEA to compound for HIV1 clade G isolate 3187 infected in human H9 cells assessed as inhibition of viral replication; format: functional
[17] = tested on: Human immunodeficiency virus 1; assay: Ratio EC50 for PMEA to compound for HIV1 clade B isolate 2101 infected in human H9 cells assessed as inhibition of viral replication; format: functional
In short: (§3)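 Ratio computed as EC50 of PMEA divided by EC50 of the test compound, both measured against the same clinical isolate in H9 cells.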

Hepatitis B virus [18] = assay: Antiviral activity against Hepatitis B virus infected in human HuH7 cells assessed as reduction in viral DNA level treated day 3 to day 8 post transfection by real time quantitative PCR analysis; format: functional, organism-based; details: Huh-7
[19] = tested on: Human immunodeficiency virus 1; assay: Ratio EC50 for PMEA to compound for HIV1 clade B isolate 1722 infected in human H9 cells assessed as inhibition of viral replication; format: functional; in short: as §3
[20] = tested on: Human immunodeficiency virus 1; assay: Ratio EC50 for PMEA to compound for HIV1 clade A/E isolate 2165 infected in human H9 cells assessed as inhibition of viral replication; format: functional; in short: as §3
[21] = tested on: Human immunodeficiency virus 1; assay: Ratio EC50 for PMEA to compound for HIV1 clade F isolate 2338 infected in human H9 cells assessed as inhibition of viral replication; format: functional; in short: as §3
[22] = tested on: Human immunodeficiency virus 1; assay: Ratio EC50 for PMEA to compound for HIV1 clade C isolate 2914 infected in human H9 cells assessed as inhibition of viral replication; format: functional; in short: as §3
[23] = tested on: Human immunodeficiency virus 1; assay: Ratio EC50 for PMEA to compound for HIV1 clade A isolate 4113 infected in human H9 cells assessed as inhibition of viral replication; format: functional; in short: as §3

C[C@H](Cn1cnc2c(N)ncnc21)OCP(=O)([O-])[S-].[Na+].[Na+] (stereo not given in full)
CC50 [1]: > 150 µM
Ratio EC50 [2]: 1.54
Ratio EC50 [3]: 1.35
Ratio EC50 [4]: 1.25
EC50 [5]: 14 µM
Ratio EC50 [6]: 0.2
EC50 [7]: 0.38 µM
EC50 [8]: 4.2 µM
inhibition (Sindbis virus): inactive
inhibition (Feline coronavirus): inactive
Activity (HeLa): Non-toxic
Ratio EC50 [9]: 0.51
EC50 [10]: 0.54 µM
inhibition (Coxsackievirus B4): inactive
EC50 [11]: 0.12 µM
EC50 (Human alphaherpesvirus 1): 169 µM
Ratio EC50 [12]: 1.25
EC50 [13]: 0.47 µM

Nc1ncnc2c1ncn2CCOCP(=O)([O-])[S-].[Na+].[Na+] (stereo not given)
CC50 [1]: > 150 µM
Ratio EC50 (Hepatitis B virus [14]): 1.5
Ratio EC50 (Hepatitis B virus [15]): 1.5
EC50 [5]: 16 µM
Ratio EC50 [16]: 0.25
EC50 [7]: 1.9 µM
EC50 [8]: 14 µM
inhibition (Sindbis virus): inactive
inhibition (Feline coronavirus): inactive
Activity (HeLa): Non-toxic
Ratio EC50 [17]: 7.16
EC50 (Hepatitis B virus [18]): 4.5 µM
Ratio EC50 [19]: 0.66
Ratio EC50 [20]: 1.06
EC50 [10]: 0.45 µM
inhibition (Coxsackievirus B4): inactive
Ratio EC50 [21]: 0.86
EC50 [11]: 0.88 µM
Ratio EC50 [22]: 2.96
EC50 (Human alphaherpesvirus 1): 40 µM
EC50 [13]: 0.49 µM
Ratio EC50 [23]: 10.8
